Series [1] in a line: Metabolic stability in rat liver microsomes assessed as half life. The format is ADME, Microsome. (Liver microsomes are a subcellular fraction often used to study metabolism.)
Series [2] can be described thus: Membrane permeability by PAMPA assay. The format is ADME. Conditions: read-out: permeability. Background: The PAMPA barrier holds no transporters, so it reflects passive diffusion.
The nature of series [3]: Volume of distribution at steady state in rat at 1.0 mg/kg, iv. Format: ADME, organism-based. Details: dose 1 mg/kg, route intravenous. To be noted: in vivo, read-out: Vdss.
Series [4] can be described thus: AUC (0 to infinity) in rat at 1.0 mg/kg, iv. The format is ADME, organism-based. On the set-up: time infinity, dose 1 mg/kg, route intravenous. To be noted: plasma.
Series [5] can be described thus: Half life in rat plasma at 10 mg/kg, po. Format: ADME, organism-based. On the set-up: dose 10 mg/kg, route oral.
Series [6] in a line: Plasma clearance in rat at 1.0 mg/kg, iv. Format: ADME, organism-based. On the set-up: dose 1 mg/kg, route intravenous.
A short description of series [7]: AUC (0 to infinity) in rat at 10 mg/kg, po. The format is ADME, organism-based. Details: dose 10 mg/kg, route oral, time infinity. Conditions: plasma.
Series [8] deals with T1, Gonadotropin-releasing hormone receptor (Homo sapiens, UniProt P30968).
T1 sequence (P30968 whole entry): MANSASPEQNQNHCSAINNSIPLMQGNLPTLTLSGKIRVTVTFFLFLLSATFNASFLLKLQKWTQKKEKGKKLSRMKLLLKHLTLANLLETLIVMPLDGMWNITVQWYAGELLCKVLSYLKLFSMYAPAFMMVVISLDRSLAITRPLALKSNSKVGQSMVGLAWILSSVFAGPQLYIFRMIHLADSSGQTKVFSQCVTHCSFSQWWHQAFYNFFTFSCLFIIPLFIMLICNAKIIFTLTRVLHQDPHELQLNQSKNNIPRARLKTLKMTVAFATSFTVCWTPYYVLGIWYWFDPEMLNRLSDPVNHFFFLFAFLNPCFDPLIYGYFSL
Description: Antagonist activity at human recombinant GnRH receptor assessed as reduction in (D-Trp6)LHRH-induced myo-(1,2)-[3H]inositol production. The format is functional. Summed up: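 Recombinant cells expressing human GnRH receptor, pre-labeled with myo-(1,2)-3H-inositol, incubated 1 h in medium with lithium chloride and D-Trp6-LHRH, with or without antagonist. Cells then lysed and labeled inositol phosphates separated from inositol by […] and counted. Run in triplicate, repeated in three independent experiments; IC50 derived.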

The nature of series [9]: Tmax in rat at 10 mg/kg, po. The format is ADME, organism-based. Details: dose 10 mg/kg, route oral. To be noted: in vivo.
Series [10] has as its target T1, Gonadotropin-releasing hormone receptor. The series can be described thus: Displacement of [125I]-(D-Trp6)LHRH from human recombinant GnRH receptor. Summed up: (§1)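 Membranes from recombinant cells expressing human or rat GnRH receptor, made in 25 mM Tris-Cl pH 7.4 with 0.1% sodium azide and 0.1% BSA. 50 μg protein incubated with about 50,000 cpm 125I-(D-Trp6)-LHRH for 2 h at 4 °C, with increasing unlabeled competitor. Filtered on BSA-presoaked glass-fiber filters, washed twice, counted by gamma counter. Percent inhibition and IC50 derived.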
In general terms: In a radioligand displacement assay an active substance lowers the binding of a labelled ligand.

Series [11] can be described thus: Bioavailability in rat at 10 mg/kg, po. Format: ADME, organism-based. To be noted: in vivo.
In series [12] the target is T2, Gonadotropin-releasing hormone receptor (Rattus norvegicus, UniProt P30969).
T2 sequence (P30969 whole entry): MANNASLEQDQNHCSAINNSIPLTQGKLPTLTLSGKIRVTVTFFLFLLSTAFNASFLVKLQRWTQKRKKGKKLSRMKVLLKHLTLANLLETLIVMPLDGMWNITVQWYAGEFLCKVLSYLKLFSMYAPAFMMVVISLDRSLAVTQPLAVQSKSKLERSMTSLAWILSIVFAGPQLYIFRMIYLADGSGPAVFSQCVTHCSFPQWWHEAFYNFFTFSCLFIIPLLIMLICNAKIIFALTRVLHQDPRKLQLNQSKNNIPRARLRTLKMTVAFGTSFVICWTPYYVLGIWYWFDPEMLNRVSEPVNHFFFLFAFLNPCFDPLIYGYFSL
Description: Antagonist activity at […] GnRH receptor in CO2 asphyxiated rat primary pituitary cells assessed as reduction in (D-Trp6)LHRH-induced LH release. Format: functional, cell-based, Pituitary gland cell. Summed up:
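Anterior pituitaries from adult rats were minced, dissociated and plated at 30,000 cells/well in DMEM with 25 mM Hepes and 10% FBS, then cultured 72 h at 37 °C, 5% CO2. After washing, cells were treated 3 h in 0.1% BSA medium with an antagonist dose response plus an ED50 concentration of D-Trp6-LHRH. LH in medium measured by RIA; cell toxicity checked by CellTiter-Glo.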

Series [13] is described as follows: Solubility of compound at pH 7.4. Format: physicochemical. To be noted: buffer.
Series [14] in a line: Half life in rat plasma at 1.0 mg/kg, iv. Format: ADME, organism-based. On the set-up: dose 1 mg/kg, route intravenous.
Series [15] concerns the target T2, Gonadotropin-releasing hormone receptor. Description: Displacement of [125I]-(D-Trp6)LHRH from rat recombinant GnRH receptor. An outline of the steps:
as §1

The nature of series [16]: Cmax in rat at 10 mg/kg, po. The format is ADME, organism-based. Details: dose 10 mg/kg, route oral. Conditions: in vivo.
Series [17] relates to Rattus norvegicus. Description: Activity in orchidectomized castrated Sprague-Dawley rat assessed as reduction in LH level at 30 mg/kg, po after 24 hrs. Format: functional, organism-based. On the set-up: dose 30 mg/kg. To be noted: in the assay text read “after 1 to 6 hrs” for “after 24 hrs”. Summed up:
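Male Sprague–Dawley rats ten days post-castration, jugular-catheterized; basal blood drawn, then vehicle (2% Tween 80/0.04 N HCl) or antagonist given orally. Blood sampled at regular intervals, plasma LH measured by ELISA. Figure legend gives PEG 400 as vehicle, nine animals per group, t = 0 levels set to 100.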

Series [18] can be described thus: AUC (0 to infinity) in rat at 20 mg/kg, po. Format: ADME, organism-based. Details: time infinity, dose 20 mg/kg, route oral. To be noted: plasma.
Series [19] can be described thus: Cmax in rat at 20 mg/kg, po. Format: ADME, organism-based. Details: dose 20 mg/kg, route oral. Conditions: in vivo.
A short description of series [20]: Half life in rat plasma at 20 mg/kg, po. Format: ADME, organism-based. On the set-up: dose 20 mg/kg, route oral.
Series [21] concerns the target 5-hydroxytryptamine receptor 2A (Homo sapiens, UniProt P28223). The series can be described thus: Binding affinity to 5HT2A receptor.
Series [22] is described as follows: Bioavailability in rat at 20 mg/kg, po. Format: ADME, organism-based. Conditions: in vivo.
Series [23] can be described thus: Tmax in rat at 20 mg/kg, po. On the set-up: dose 20 mg/kg, route oral. Format: ADME, organism-based. To be noted: in vivo.
In series [24] the target is 5-hydroxytryptamine receptor 1B (Homo sapiens, UniProt P28222). Description: Binding affinity to human 5HT1B receptor.
Series [25] concerns the target T3, 5-hydroxytryptamine receptor 1A (Homo sapiens, UniProt P08908).
T3 sequence (P08908 whole entry): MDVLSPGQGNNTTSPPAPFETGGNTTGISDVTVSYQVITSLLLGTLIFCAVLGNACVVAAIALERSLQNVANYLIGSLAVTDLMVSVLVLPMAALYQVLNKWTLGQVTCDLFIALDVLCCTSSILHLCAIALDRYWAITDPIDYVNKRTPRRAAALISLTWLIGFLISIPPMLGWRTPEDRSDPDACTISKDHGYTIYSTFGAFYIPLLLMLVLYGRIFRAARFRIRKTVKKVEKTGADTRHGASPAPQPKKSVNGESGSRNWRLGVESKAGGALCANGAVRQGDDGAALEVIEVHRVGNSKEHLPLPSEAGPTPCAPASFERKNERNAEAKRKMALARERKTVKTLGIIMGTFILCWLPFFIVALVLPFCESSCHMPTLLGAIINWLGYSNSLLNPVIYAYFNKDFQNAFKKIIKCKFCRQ
The series can be described thus: Binding affinity to human 5HT1A receptor. To be noted: read-out: Ki.

Series [26] has as its target 5-hydroxytryptamine receptor 1D (Homo sapiens, UniProt P28221). Description: Binding affinity to human 5HT1D receptor.

In brackets after ≈: the same amount, converted by molar mass. Activity calls are given as the source filed them. The calls are words filed in the database; no cut-off is given here.

Chain of 5-hydroxytryptamine receptor 1B (P28222 whole entry): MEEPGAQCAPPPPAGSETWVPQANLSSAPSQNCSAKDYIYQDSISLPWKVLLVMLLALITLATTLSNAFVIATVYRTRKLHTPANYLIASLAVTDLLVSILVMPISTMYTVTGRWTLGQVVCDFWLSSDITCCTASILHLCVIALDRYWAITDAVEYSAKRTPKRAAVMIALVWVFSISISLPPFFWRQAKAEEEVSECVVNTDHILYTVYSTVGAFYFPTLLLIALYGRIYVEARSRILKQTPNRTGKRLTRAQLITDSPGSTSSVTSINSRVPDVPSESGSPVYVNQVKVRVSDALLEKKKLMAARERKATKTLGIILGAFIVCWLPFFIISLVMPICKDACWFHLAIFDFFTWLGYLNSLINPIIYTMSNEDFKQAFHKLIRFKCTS
Chain of 5-hydroxytryptamine receptor 1D (P28221 whole entry): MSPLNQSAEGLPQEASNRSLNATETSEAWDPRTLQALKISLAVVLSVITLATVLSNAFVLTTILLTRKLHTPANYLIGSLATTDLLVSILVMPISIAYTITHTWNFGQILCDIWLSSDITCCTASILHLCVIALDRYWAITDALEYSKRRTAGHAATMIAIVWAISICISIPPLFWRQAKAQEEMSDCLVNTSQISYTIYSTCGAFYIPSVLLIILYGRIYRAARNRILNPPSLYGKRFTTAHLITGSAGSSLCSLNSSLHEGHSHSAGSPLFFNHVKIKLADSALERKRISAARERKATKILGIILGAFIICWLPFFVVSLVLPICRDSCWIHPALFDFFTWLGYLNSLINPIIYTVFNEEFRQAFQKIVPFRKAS
Chain of 5-hydroxytryptamine receptor 2A (P28223 whole entry): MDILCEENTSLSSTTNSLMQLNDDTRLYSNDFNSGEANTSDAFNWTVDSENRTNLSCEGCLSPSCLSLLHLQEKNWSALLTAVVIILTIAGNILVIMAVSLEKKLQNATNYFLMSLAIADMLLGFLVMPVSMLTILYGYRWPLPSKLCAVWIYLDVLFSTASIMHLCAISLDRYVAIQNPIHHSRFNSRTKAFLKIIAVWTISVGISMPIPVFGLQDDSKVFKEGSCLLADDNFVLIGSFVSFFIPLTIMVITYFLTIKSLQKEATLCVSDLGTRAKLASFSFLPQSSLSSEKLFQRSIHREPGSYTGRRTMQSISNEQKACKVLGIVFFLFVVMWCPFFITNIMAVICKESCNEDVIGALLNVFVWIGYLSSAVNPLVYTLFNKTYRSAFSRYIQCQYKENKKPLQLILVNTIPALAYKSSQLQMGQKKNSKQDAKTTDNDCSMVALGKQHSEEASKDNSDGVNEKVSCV

As to `CC(C)(C)c1ccc(-c2nc3c(N4CCN(Cc5c[nH]c(=O)[nH]c5=O)CC4)cccc3[nH]2)cc1`, the half-life (in general, the time in which the quantity being followed falls by half) in series [1] was 0.5 h; in series [5], 5.8 h; in series [14], 3.5 h. Besides, in [2], the Papp stood at 0.6 ×10⁻⁶ cm/s. For the same compound, the Vd in [3] is 3.1 L/kg. In addition, the AUC(0-inf) (commonly the area under the concentration-time curve extrapolated to infinity) came out at 355 ng·h/mL in series [4] and 200 ng·h/mL in [7]. The clearance (usually the volume of plasma or blood freed of the substance per unit of time) in series [6] stood at 47 mL/min/kg. Moreover, the half-maximal inhibitory concentration (IC50) (usually the point on the concentration scale where inhibition reaches its midpoint) in series [8] came to 9.4 nM; in [10], 5.5 nM; in series [12] it was 41 nM; in series [15] it was 32 nM. In addition, the time to peak (Tmax) (as a rule, the time from dosing to the highest level) in [9] was 1.8 h. Also, the bioavailability (commonly dose-corrected exposure relative to a reference, in per cent) in [11] came out at 5%. For the same compound, in series [13], the solubility – broadly, how much of the substance goes into solution per volume – amounted to 25 µg/mL (≈ 54.5 µM). The Cmax (as a rule, the highest concentration seen after dosing) in [16] worked out at 19 ng/mL.

On to `CCn1cc(CN2CCN(c3cccc4[nH]c(-c5ccc(C(C)(C)C)cc5)nc34)CC2)c(=O)[nH]c1=O`, for which, in series [17], the outcome was Active. For the same compound, in series [3], the Vd turned out to be 4.8 L/kg. The results for the AUC(0-inf) in [18] and in [4] were 2720 ng·h/mL and 190 ng·h/mL, respectively. The peak concentration (Cmax) in [19] stood at 480 ng/mL. Moreover, the half-life in series [20] is 3.1 h; in series [14] it was 1.1 h. In addition, the inhibition constant Ki (in general, a dissociation constant, usually derived from enzyme kinetics or from competition with a known ligand) in series [21] was found to be 230 nM. Besides, the bioavailability in [22] was found to be 74%. This compound also showed a clearance in series [6] of 95 mL/min/kg. In addition, the IC50 in [8] was found to be 4 nM; in series [10], 11 nM; in series [12], 59 nM; in [15], 32 nM. Moreover, the time to peak (Tmax) in series [23] worked out at 0.67 h.

Turning to `FC(F)(F)c1nc2c(N3CCN(CCOc4cccc5nc(C(F)(F)F)[nH]c45)CC3)cccc2[nH]1`, the figures for the Ki in series [24], in [25] and in series [26] were 60 nM, 19 nM and 0.55 nM, respectively. In addition, the IC50 in series [8] stood at 9200 nM; in series [10], 1500 nM; in [12], 83000 nM; in series [15], 15000 nM.

Values taken from ChEMBL document CHEMBL1157420, “2-phenyl-4-piperazinylbenzimidazoles: orally active inhibitors of the gonadotropin releasing hormone (GnRH) receptor” (Bioorg Med Chem, 2008).
